In ChEMBL document CHEMBL3826885, “Similarities and differences in affinity and binding modes of tricyclic pyrimido- and pyrazinoxanthines at human and rat adenosine receptors” (Bioorg Med Chem, 2016):
≈ marks a conversion by molar mass, not a printed value.

Experiments:
Adenosine receptor A2a [1] = target: Adenosine receptor A2a (Rattus norvegicus, UniProt P30543); assay: Displacement of [3H]MSX2 from adenosine receptor A2a in rat brain striatal membranes; assay type: cell membranes, Membrane
In short: (§1)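 Native rat receptors: A1 in brain cortical membranes with [3H]CCPA, A2A in brain striatal membranes, from frozen unstripped rat brains. Compounds were first screened at a single high concentration in three independent experiments. Active compounds then had full inhibition curves over at least 3 orders of magnitude of concentration.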

Adenosine receptor A3 [2] = target: T1, Adenosine receptor A3 (Homo sapiens, UniProt P0DMS8); assay: Displacement of [3H]PSB-11 from recombinant human adenosine receptor A3 expressed in CHO cell membranes
T1 sequence (P0DMS8 whole entry): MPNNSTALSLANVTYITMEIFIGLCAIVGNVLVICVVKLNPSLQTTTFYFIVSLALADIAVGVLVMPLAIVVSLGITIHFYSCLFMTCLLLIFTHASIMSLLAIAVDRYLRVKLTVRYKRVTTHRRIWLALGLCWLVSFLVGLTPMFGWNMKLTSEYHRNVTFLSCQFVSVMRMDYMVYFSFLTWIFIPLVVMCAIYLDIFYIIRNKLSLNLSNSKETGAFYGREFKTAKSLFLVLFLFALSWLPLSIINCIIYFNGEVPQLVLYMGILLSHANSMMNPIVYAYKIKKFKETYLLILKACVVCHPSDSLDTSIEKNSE

Adenosine receptor A1 [3] = target: T2, Adenosine receptor A1 (Rattus norvegicus, UniProt P25099); assay: Displacement of [3H]CCPA from adenosine receptor A1 in rat brain cortical membranes; assay type: cell membranes
T2 sequence (P25099 whole entry): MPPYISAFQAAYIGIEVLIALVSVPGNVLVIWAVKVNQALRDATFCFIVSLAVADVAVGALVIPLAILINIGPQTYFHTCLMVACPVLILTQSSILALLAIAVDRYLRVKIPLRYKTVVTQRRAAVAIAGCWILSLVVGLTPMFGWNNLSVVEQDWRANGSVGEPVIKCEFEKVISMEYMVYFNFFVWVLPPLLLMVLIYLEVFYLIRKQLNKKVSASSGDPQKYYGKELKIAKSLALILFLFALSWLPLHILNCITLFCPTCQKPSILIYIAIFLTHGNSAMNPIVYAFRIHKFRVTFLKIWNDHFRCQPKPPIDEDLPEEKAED
In short: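 Native rat receptors: A1 in brain cortical membranes with [3H]CCPA, A2A in brain striatal membranes, from frozen unstripped rat brains. Compounds were first screened at a single high concentration in three independent experiments.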

[4] = target: T3, Adenosine receptor A3 (Homo sapiens) (UniProt P0DMS8); assay: Displacement of [3H]PSB11 from recombinant human adenosine receptor A3 expressed in CHO cell membranes at 1 uM
T3 sequence (whole entry): T1 sequence (P0DMS8 whole entry)
In short: (§2)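 Membranes came from CHO cells expressing recombinant receptors (human A1, A2A, A2B, A3; rat A2B, A3). Radioligands were [3H]CCPA for A1 and [3H]PSB-11 or [3H]NECA for A3. A single high concentration was screened first, in three experiments for A1/A2A and two for A2B/A3. Full inhibition curves spanning at least 3 log units were run for potent compounds.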

[5] = target: T4, Adenosine receptor A2b (Rattus norvegicus) (UniProt P29276); assay: Displacement of [3H]PSB-603 from recombinant rat adenosine receptor A2b expressed in CHO cell membranes at 1 uM; in short: as §2
T4 sequence (whole entry): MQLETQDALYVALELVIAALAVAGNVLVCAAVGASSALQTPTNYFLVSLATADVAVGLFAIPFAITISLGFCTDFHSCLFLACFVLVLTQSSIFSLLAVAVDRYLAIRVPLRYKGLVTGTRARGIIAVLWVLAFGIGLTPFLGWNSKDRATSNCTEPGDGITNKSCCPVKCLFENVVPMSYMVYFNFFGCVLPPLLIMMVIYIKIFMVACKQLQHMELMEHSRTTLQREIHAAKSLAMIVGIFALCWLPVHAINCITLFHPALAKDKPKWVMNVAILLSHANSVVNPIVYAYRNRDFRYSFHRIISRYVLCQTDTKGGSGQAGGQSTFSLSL

Adenosine receptor A2a [6] = target: T5, Adenosine receptor A2a (Homo sapiens, UniProt P29274); assay: Displacement of [3H]MSX2 from recombinant human adenosine receptor A2a expressed in CHO cell membranes; in short: as §2
[7] = target: T6, Adenosine receptor A1 (Homo sapiens) (UniProt P30542); assay: Displacement of [3H]CCPA from recombinant human adenosine receptor A1 expressed in CHO cell membranes at 1 uM; in short: as §2
T6 sequence (whole entry): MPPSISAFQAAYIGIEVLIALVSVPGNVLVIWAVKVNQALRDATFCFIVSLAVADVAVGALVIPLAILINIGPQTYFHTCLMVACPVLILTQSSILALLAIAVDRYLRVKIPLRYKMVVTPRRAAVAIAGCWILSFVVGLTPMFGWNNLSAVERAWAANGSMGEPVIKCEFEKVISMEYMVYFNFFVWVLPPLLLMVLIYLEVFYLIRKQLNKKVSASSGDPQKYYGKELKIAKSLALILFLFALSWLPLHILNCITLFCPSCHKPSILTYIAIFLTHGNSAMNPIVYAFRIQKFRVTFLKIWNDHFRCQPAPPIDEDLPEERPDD

Adenosine receptor A2a [8] = target: T5, Adenosine receptor A2a; assay: Displacement of [3H]MSX2 from recombinant human adenosine receptor A2a expressed in CHO cell membranes at 1 uM; in short: as §2
Adenosine receptor A2b [9] = target: T7, Adenosine receptor A2b (Homo sapiens, UniProt P29275); assay: Displacement of [3H]PSB-603 from recombinant human adenosine receptor A2b expressed in CHO cell membranes
T7 sequence (P29275 whole entry): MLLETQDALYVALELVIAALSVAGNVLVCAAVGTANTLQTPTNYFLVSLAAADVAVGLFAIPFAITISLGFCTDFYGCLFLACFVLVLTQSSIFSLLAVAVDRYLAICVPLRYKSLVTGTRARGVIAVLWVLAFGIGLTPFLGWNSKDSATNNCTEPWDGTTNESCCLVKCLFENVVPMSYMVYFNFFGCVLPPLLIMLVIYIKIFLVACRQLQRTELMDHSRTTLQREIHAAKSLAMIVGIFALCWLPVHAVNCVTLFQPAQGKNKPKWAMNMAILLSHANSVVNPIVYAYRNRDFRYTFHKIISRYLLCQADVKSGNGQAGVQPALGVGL
In short: (§3)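 Membranes came from CHO cells expressing recombinant receptors (human A1, A2A, A2B, A3; rat A2B, A3). Radioligands were [3H]CCPA for A1 and [3H]PSB-11 or [3H]NECA for A3. A single high concentration was screened first, in three experiments for A1/A2A and two for A2B/A3.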

[10] = target: T8, Adenosine receptor A3 (Rattus norvegicus) (UniProt P28647); assay: Displacement of [3H]NECA from recombinant rat adenosine receptor A3 expressed in CHO cell membranes at 1 uM; in short: as §2
T8 sequence (whole entry): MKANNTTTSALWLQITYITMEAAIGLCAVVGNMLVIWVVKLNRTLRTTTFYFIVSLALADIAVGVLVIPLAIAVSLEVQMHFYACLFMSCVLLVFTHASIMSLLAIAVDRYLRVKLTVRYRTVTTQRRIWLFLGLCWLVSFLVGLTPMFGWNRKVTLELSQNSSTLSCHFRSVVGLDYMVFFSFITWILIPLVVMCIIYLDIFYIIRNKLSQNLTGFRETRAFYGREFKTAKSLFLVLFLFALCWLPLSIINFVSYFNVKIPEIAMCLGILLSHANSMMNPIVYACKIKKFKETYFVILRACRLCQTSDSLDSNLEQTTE

Adenosine receptor A1 [11] = target: T9, Adenosine receptor A1 (Homo sapiens, UniProt P30542); assay: Displacement of [3H]CCPA from recombinant human adenosine receptor A1 expressed in CHO cell membranes; in short: as §2
T9 sequence (P30542 whole entry): T6 sequence (whole entry)

[12] = target: Adenosine receptor A2a (Rattus norvegicus) (UniProt P30543); assay: Displacement of [3H]MSX2 from Adenosine receptor A2a in rat brain striatal membranes at 1 uM; assay type: cell membranes; conditions: Membrane; in short: as §1
Adenosine receptor A3 [13] = target: T10, Adenosine receptor A3 (Rattus norvegicus, UniProt P28647); assay: Displacement of [3H]NECA from recombinant rat adenosine receptor A3 expressed in CHO cell membranes; in short: as §3
T10 sequence (P28647 whole entry): T8 sequence (whole entry)

Adenosine receptor A2b [14] = target: T11, Adenosine receptor A2b (Rattus norvegicus, UniProt P29276); assay: Displacement of [3H]PSB-603 from recombinant rat adenosine receptor A2b expressed in CHO cell membranes; in short: as §3
T11 sequence (P29276 whole entry): T4 sequence (whole entry)

[15] = target: T12, Adenosine receptor A1 (Rattus norvegicus) (UniProt P25099); assay: Displacement of [3H]CCPA from adenosine receptor A1 in rat brain cortical membranes at 1 uM; assay type: cell membranes; in short: as §1
T12 sequence (whole entry): T2 sequence (P25099 whole entry)

[16] = target: T13, Adenosine receptor A2b (Homo sapiens) (UniProt P29275); assay: Displacement of [3H]PSB-603 from recombinant human adenosine receptor A2b expressed in CHO cell membranes at 1 uM; in short: as §2
T13 sequence (whole entry): T7 sequence (P29275 whole entry)

[17] = Solubility of compound in water at 20 degC by UV-spectroscopic analysis; assay type: physicochemical
In short: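 Suspensions were boiled 5 min, left overnight at 20 °C, and filtered. Filtrates were diluted 10-80-fold in MeOH and read by UV in MeOH/H2O (90% v/v). Concentration came from standard curves of seven concentrations from 10^-3 to 10^-1 mg/mL, using linear regression of two neighbouring points and multiplying by the dilution.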

[18] = target: T12, Adenosine receptor A1 (Rattus norvegicus); assay: Displacement of [3H]CCPA from adenosine receptor A1 in rat brain cortical membranes at 10 uM; assay type: cell membranes; conditions: 10 uM; in short: as §1

T5 sequence (P29274 whole entry): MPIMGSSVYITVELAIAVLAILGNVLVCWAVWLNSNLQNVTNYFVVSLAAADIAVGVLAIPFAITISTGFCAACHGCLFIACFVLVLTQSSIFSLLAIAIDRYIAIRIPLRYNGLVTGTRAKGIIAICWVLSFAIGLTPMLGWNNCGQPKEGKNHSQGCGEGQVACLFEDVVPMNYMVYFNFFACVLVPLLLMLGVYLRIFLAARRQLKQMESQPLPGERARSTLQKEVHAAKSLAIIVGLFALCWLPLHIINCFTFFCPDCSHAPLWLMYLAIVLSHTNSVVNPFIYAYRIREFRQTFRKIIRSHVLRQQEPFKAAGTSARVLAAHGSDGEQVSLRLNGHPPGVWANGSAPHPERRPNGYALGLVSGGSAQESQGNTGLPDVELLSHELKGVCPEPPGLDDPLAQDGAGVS
Chain of Adenosine receptor A2a (Rattus norvegicus) (P30543 whole entry): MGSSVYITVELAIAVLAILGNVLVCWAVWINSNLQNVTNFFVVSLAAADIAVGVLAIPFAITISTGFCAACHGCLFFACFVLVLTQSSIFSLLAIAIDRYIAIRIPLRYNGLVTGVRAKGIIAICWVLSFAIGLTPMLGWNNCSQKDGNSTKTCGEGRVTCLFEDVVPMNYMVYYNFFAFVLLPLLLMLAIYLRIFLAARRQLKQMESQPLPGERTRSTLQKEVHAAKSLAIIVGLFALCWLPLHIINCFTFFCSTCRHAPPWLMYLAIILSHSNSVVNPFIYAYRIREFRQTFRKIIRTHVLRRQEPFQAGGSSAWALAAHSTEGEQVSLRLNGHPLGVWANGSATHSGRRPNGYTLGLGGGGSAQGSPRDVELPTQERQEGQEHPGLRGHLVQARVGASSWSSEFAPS
Chain of Adenosine receptor A2a (Rattus norvegicus, UniProt P30543) (P30543 whole entry): as above

Compound CCCn1c(=O)c2c(nc3n2CCCN3c2ccc(OCCN3CCCC3)cc2)n(CCC)c1=O has a Ki (Adenosine receptor A2a [1]) greater than 1 µM, a Ki (Adenosine receptor A3 [2]) greater than 1 µM and a Ki (Adenosine receptor A1 [3]) of 0.175 µM. For the same compound, the inhibition [4] was 20%, the inhibition [5] was 4% and the Ki (Adenosine receptor A2a [6]) was 2.38 µM. It also gave an inhibition [7] of 22%, an inhibition (Adenosine receptor A2a [8]) of 10% and a Ki (Adenosine receptor A2b [9]) greater than 1 µM. The inhibition [10] was 10%, the Ki (Adenosine receptor A1 [11]) was 1.99 µM and the inhibition [12] was 28%. It also gave a Ki (Adenosine receptor A3 [13]) greater than 1 µM, a Ki (Adenosine receptor A2b [14]) greater than 1 µM and an inhibition [15] of 53%. For the same compound, the inhibition [16] was 10%.
With CCn1c(=O)c2c(nc3n2CCCN3CCc2ccc(O)cc2)n(CC)c1=O the Ki (Adenosine receptor A2a [1]) was 0.271 µM, the inhibition [5] was 14% and the Ki (Adenosine receptor A2a [6]) was 2.18 µM. For the same compound, the inhibition [7] was 20%, the inhibition (Adenosine receptor A2a [8]) was 30% and the Ki (Adenosine receptor A2b [9]) was greater than 0.5 µM. It also gave an inhibition [10] of 19%, a Ki (Adenosine receptor A1 [11]) of 2.02 µM and an inhibition [12] of 80%. It also gave an inhibition [15] of 14% and an inhibition [16] of 42%.
Compound COc1ccc(N2CCCn3c2nc2c3c(=O)n(C)c(=O)n2C)cc1 has a solubility [17] of 51 µg/mL (≈ 149 µM).
For CCCCn1c(=O)c2c(nc3n2CCCN3c2ccc(OCCN3CCCC3)cc2)n(CCCC)c1=O, the Ki (Adenosine receptor A2a [1]) was 0.989 µM, the Ki (Adenosine receptor A1 [3]) was 0.072 µM and the inhibition [4] was 48%. For the same compound, the inhibition [5] was 15%, the Ki (Adenosine receptor A2a [6]) was 0.666 µM and the inhibition [7] was 41%. It also gave an inhibition (Adenosine receptor A2a [8]) of 68%, a Ki (Adenosine receptor A2b [9]) greater than 1 µM and an inhibition [10] of 20%. It also gave a Ki (Adenosine receptor A1 [11]) of 0.658 µM, an inhibition [12] of 49% and a Ki (Adenosine receptor A3 [13]) greater than 1 µM. The Ki (Adenosine receptor A2b [14]) was greater than 1 µM, the inhibition [15] was 69% and the inhibition [16] was 34%.
Cn1c(=O)c2c(nc3n2CCN(CCc2ccc(OCCN4CCOCC4)cc2)C3)n(C)c1=O gave a Ki (Adenosine receptor A2a [1]) of 11.5 µM, a Ki (Adenosine receptor A3 [2]) greater than 1 µM and a Ki (Adenosine receptor A1 [3]) greater than 10 µM. For the same compound, the inhibition [4] was 3%, the Ki (Adenosine receptor A2b [9]) was greater than 1 µM and the inhibition [16] was 4%. It also gave an inhibition [18] of 22%.
With CCCn1c(=O)c2c(nc3n2CCCN3c2ccc(OCCN(CC)CC)cc2)n(CCC)c1=O the Ki (Adenosine receptor A2a [1]) was 1.79 µM, the solubility [17] was 260 µg/mL (≈ 539 µM) and the Ki (Adenosine receptor A3 [2]) was greater than 1 µM. The Ki (Adenosine receptor A1 [3]) was 0.567 µM, the inhibition [4] was 20% and the Ki (Adenosine receptor A2b [9]) was greater than 1 µM. It also gave an inhibition [12] of 51%, an inhibition [15] of 30% and an inhibition [16] of 22%.
